Source: ChEMBL document CHEMBL1221252, “Novel 1H-pyrrolo[2,3-c]pyridines as acid pump antagonists (APAs)” (Bioorg Med Chem Lett, 2010)
pIC50: −log10 of the molar value.

Biological target: not listed separately
Assay: Inhibition of pig gastric H(+)/K(+) ATPase
Assay type: tissue-based, Sus scrofa, Stomach
Conditions: not given
Outline: (§1)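 Ion-leaky gastric membrane vesicles enriched in H+/K+-ATPase, prepared from pig stomach. Lyophilized vesicles in 5 mM PIPES/Tris pH 6.1 preincubated 5 min with compound, then buffer with or without K+ added. ATP substrate added, 30 min at 37 °C. Stopped with colorimetric reagent; Pi read at 620 nm. Activity taken as K+-stimulated Pi production (with minus without K+); IC50 from % inhibition by Litchfield–Wilcoxon.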
A pIC50 of 6.74 was found for `Cc1c(C)n(CC2CC2)c2c(OCc3ccc(F)cc3)nccc12` in this work.
A pIC50 of 6.13 was found for `Cc1c(C)n(Cc2ccccc2)c2c(OCc3ccc(F)cc3)nc(C(=O)NC3CC3)cc12` in this work.
A pIC50 of 6.90 was found for `C=CCn1c(C)c(C)c2ccnc(OCc3ccc(F)cc3)c21` in this work.
A pIC50 of 6.71 was found for `Cc1c(C)n(CC(C)C)c2c(OCc3ccc(F)cc3)nccc12` in this work.
A pIC50 of 7.55 was found for `Cc1c(C)n(Cc2ccccc2)c2c(OCc3ccc(F)cc3)nc(C(=O)N(C)C)cc12` in this work.
A pIC50 of 6.73 was found for `Cc1c(C)n(Cc2ccccc2)c2c(OCc3ccc(Cl)cc3)nccc12` in this work.
A pIC50 of 6.13 was found for `C=CCn1c(C)c(C)c2cc(C(=O)Nc3ccncc3)nc(OCc3ccc(F)cc3)c21` in this work.
A pIC50 of 6.76 was found for `Cc1c(C)n(CC2OCCO2)c2c(OCc3ccc(F)cc3)nccc12` in this work.
A pIC50 of 6.69 was found for `Cc1c(C)n(CC(C)C)c2c(OCc3ccc(Cl)cc3)nccc12` in this work.
A pIC50 of 6.39 was found for `C=CCn1c(C)c(C)c2cc(C(=O)NC3CC3)nc(OCc3ccc(F)cc3)c21` in this work.
A pIC50 of 6.52 was found for `CCCn1c(C)c(C)c2ccnc(OCc3ccc(F)cc3)c21` in this work.
A pIC50 of 7.54 was found for `Cc1c(C)n(Cc2ccccc2)c2c(OCc3ccc(F)cc3)nc(C(=O)N3CCOCC3)cc12` in this work.

Species on record: Sus scrofa
Assay: Inhibition of pig gastric H(+)/K(+) ATPase at 1 uM
Assay type: tissue-based
Conditions: Stomach
Outline: as §1
An inhibition of 39.4% was found for `CNC(=O)c1cc2c(C)c(C)n(Cc3ccccc3)c2c(OCc2ccc(F)cc2)n1` in this work.

Species on record: Sus scrofa
Assay: Inhibition of pig gastric H(+)/K(+) ATPase at 4 uM
Assay type: tissue-based
Conditions: Stomach
Outline: as §1
An inhibition of 78.4% was found for `C=CCn1c(C)c(C)c2cc(C(=O)NC)nc(OCc3ccc(F)cc3)c21` in this work.
An inhibition of 16.1% was found for `Cc1c(C)n(Cc2ccccc2)c2c(OCc3ccc(F)cc3)nc(C(N)=O)cc12` in this work.
An inhibition of 80.3% was found for `C=CCn1c(C)c(C)c2cc(C(N)=O)nc(OCc3ccc(F)cc3)c21` in this work.
An inhibition of 32.1% was found for `Cc1[nH]c2c(OCc3ccccc3F)nccc2c1C` in this work.
An inhibition of 60.3% was found for `Cc1[nH]c2c(OCc3ccc(F)cc3)nccc2c1C` in this work.
An inhibition of 50.9% was found for `Cc1[nH]c2c(OCc3ccccc3)nccc2c1C` in this work.
